From ChEMBL document CHEMBL1629614, “Inhibition of methionyl-tRNA synthetase by REP8839 and effects of resistance mutations on enzyme activity” (Antimicrob Agents Chemother, 2009)
≈ marks a conversion by molar mass, not a printed value.

Assays:
[1] = biological target: Methionine--tRNA ligase (Staphylococcus aureus subsp. aureus MW2, UniProt Q8NY00, I57N); assay: Inhibition of Staphylococcus aureus MetRS I57N mutant
How it was run: (§1)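 Purified recombinant S. aureus MetRS (mutant, expressed in E. coli) was tested by ATP:PPi exchange with [32P]PPi, using 125 mM methionine and 100 μM ATP so that the IC50 sits above enzyme concentration. Inhibitor was in DMSO (8% final), over 1 μM to 0.05 nM. A sigmoidal fit gave the IC50, and Ki = IC50/[(1+[Met]/KmMet)(1+KmATP/[ATP])], with KmMet taken at that ATP level.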

[2] = system: Streptococcus pneumoniae; assay: Antimicrobial activity against Streptococcus pneumoniae expressing MetRS2 gene; format: functional
[3] = biological target: Methionine--tRNA ligase (Staphylococcus aureus subsp. aureus MW2, UniProt Q8NY00, A247E); assay: Inhibition of Staphylococcus aureus MetRS A247E mutant; how it was run: as §1
[4] = biological target: Methionine--tRNA ligase (Staphylococcus aureus subsp. aureus MW2, UniProt Q8NY00, G223C); assay: Inhibition of Staphylococcus aureus MetRS G223C mutant; how it was run: as §1
[5] = Inhibition of Streptococcus pneumoniae MetRS2
How it was run: (§2)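 tRNA aminoacylation with scintillation proximity detection. Purified MetRS in 40 mM Tris-HCl pH 8.0, 10 mM Mg acetate, 2.5 mM ATP, 80 mM KCl, 2.5 mM DTT, BSA, [3H]methionine (7 μM Met), 1 μg/ml crude E. coli tRNA. Human enzymes had 0.2–0.6 mM spermine, and substrate, Mg and enzyme levels were optimized per ortholog. Inhibitor was a DMSO serial dilution, 1 μM to 0.05 nM (final), 8% DMSO final, 30 min at room temperature. Reactions were EDTA-stopped, and charged tRNA was captured on polylysine YSi beads at pH 2.0. IC50 came from a four-parameter logistic fit versus DMSO control.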

[6] = system: A549; assay: Cytotoxicity against human A549 cells by MTT assay; format: cell-based
[7] = system: Staphylococcus aureus; assay: Antimicrobial activity against Staphylococcus aureus expressing MetRS V108M mutant; format: functional
[8] = biological target: Methionine--tRNA ligase (Staphylococcus aureus subsp. aureus MW2, UniProt Q8NY00, A247E/I57N); assay: Inhibition of Staphylococcus aureus MetRS I57N A247E mutant
[9] = biological target: Methionine--tRNA ligase (Staphylococcus aureus subsp. aureus MW2, UniProt Q8NY00, G54S); assay: Inhibition of Staphylococcus aureus MetRS G54S mutant
[10] = system: Staphylococcus aureus; assay: Antimicrobial activity against Staphylococcus aureus expressing MetRS G54A A64P mutant; format: functional
[11] = Cytotoxicity against rat H42E cells by MTT assay; format: cell-based
[12] = Inhibition of Streptococcus pneumoniae MetRS1; how it was run: as §2
[13] = Inhibition of human cytoplasmic MetRS; how it was run: as §2
[14] = biological target: Methionine--tRNA ligase (Staphylococcus aureus subsp. aureus MW2, UniProt Q8NY00, G54S/I57N); assay: Inhibition of Staphylococcus aureus MetRS I57N G54S mutant
[15] = system: Staphylococcus aureus; assay: Antimicrobial activity against Staphylococcus aureus expressing MetRS gene; format: functional
[16] = system: Streptococcus pneumoniae; assay: Antimicrobial activity against Streptococcus pneumoniae expressing MetRS1 gene; format: functional
[17] = biological target: Methionine--tRNA ligase (Staphylococcus aureus subsp. aureus MW2, UniProt Q8NY00, L213W); assay: Inhibition of Staphylococcus aureus MetRS L213W mutant; how it was run: as §1
[18] = system: Haemophilus influenzae; assay: Antimicrobial activity against Haemophilus influenzae expressing MetRS gene; format: functional
[19] = system: Staphylococcus aureus; assay: Antimicrobial activity against Staphylococcus aureus expressing MetRS I57N mutant; format: functional
[20] = biological target: Methionine--tRNA ligase (Staphylococcus aureus subsp. aureus MW2, UniProt Q8NY00, A64P/G54A); assay: Inhibition of Staphylococcus aureus MetRS G54A A64P mutant
[21] = system: Staphylococcus aureus; assay: Antimicrobial activity against Staphylococcus aureus expressing MetRS L213W mutant; format: functional
[22] = biological target: T1, Methionine--tRNA ligase (Haemophilus influenzae (strain ATCC 51907 / DSM 11121 / KW20 / Rd), UniProt P43828); assay: Inhibition of Haemophilus influenzae MetRS; how it was run: as §2
T1 sequence (P43828 whole entry): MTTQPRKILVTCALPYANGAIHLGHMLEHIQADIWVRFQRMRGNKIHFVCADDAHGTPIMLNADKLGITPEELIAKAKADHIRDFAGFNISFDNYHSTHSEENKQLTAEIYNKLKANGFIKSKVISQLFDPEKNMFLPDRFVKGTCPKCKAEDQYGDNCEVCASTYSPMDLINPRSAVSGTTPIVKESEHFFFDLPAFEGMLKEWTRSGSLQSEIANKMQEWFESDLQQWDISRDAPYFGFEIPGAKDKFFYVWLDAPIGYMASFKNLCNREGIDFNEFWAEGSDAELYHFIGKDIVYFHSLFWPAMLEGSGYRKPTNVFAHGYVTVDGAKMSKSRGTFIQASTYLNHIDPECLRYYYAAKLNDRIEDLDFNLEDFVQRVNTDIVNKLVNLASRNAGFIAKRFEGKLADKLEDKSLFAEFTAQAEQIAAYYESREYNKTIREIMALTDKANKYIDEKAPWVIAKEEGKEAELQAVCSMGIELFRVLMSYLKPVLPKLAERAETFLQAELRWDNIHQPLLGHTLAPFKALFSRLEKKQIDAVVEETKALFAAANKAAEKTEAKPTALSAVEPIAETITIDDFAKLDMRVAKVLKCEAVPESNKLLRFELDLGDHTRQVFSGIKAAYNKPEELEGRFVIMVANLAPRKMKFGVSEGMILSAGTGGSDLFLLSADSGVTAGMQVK

[23] = biological target: Methionine--tRNA ligase (Staphylococcus aureus subsp. aureus MW2, UniProt Q8NY00, I238F/I57N); assay: Inhibition of Staphylococcus aureus MetRS I57N I238F mutant
[24] = system: Staphylococcus aureus; assay: Antimicrobial activity against Staphylococcus aureus expressing MetRS G223C mutant; format: functional
[25] = Inhibition of Staphylococcus aureus MetRS; how it was run: as §2
[26] = biological target: Methionine--tRNA ligase (Staphylococcus aureus subsp. aureus MW2, UniProt Q8NY00, I57N/V242F); assay: Inhibition of Staphylococcus aureus MetRS I57N V242F mutant
[27] = biological target: Methionine--tRNA ligase (Staphylococcus aureus subsp. aureus MW2, UniProt Q8NY00, V108M); assay: Inhibition of Staphylococcus aureus MetRS V108M mutant; how it was run: as §1
[28] = Inhibition of Escherichia coli MetRS; how it was run: as §2
[29] = system: Escherichia coli; assay: Antimicrobial activity against Escherichia coli expressing MetRS gene; format: functional
[30] = Inhibition of human mitochondrial MetRS; how it was run: as §2
[31] = system: Staphylococcus aureus; assay: Antimicrobial activity against Staphylococcus aureus expressing MetRS A247E mutant; format: functional
[32] = system: Staphylococcus aureus; assay: Antimicrobial activity against Staphylococcus aureus expressing MetRS I57N G54S mutant; format: functional
[33] = system: Staphylococcus aureus; assay: Antimicrobial activity against Staphylococcus aureus expressing MetRS I57N A247E mutant; format: functional
[34] = system: Staphylococcus aureus; assay: Antimicrobial activity against Staphylococcus aureus expressing MetRS I57N I238F mutant; format: functional
[35] = system: Staphylococcus aureus; assay: Antimicrobial activity against Staphylococcus aureus expressing MetRS I57N V242F mutant; format: functional
[36] = system: Staphylococcus aureus; assay: Antimicrobial activity against Staphylococcus aureus expressing MetRS G54S mutant; format: functional

Compound: C=C(F)c1sc(CNCCCNc2cc(=O)c3ccccc3[nH]2)c(C)c1Br [BEDEROCIN]
- Ki [1]: 0.08 nM
- MIC [2]: 32 µg/mL (≈ 71.1 µM)
- Ki [3]: 0.06 nM
- Ki [4]: 0.51 nM
- Ki [5]: > 5000 nM
- IC50 [6]: > 20000 nM
- MIC [7]: 8 µg/mL (≈ 17.8 µM)
- Ki [8]: 60 nM
- Ki [9]: 85 nM
- MIC [10]: 32 µg/mL (≈ 71.1 µM)
- IC50 [11]: > 20000 nM
- Ki [12]: 0.055 nM
- Ki [13]: > 20000 nM
- Ki [14]: 900 nM
- MIC [15]: 0.12 µg/mL (≈ 0.266 µM)
- MIC [16]: 0.12 µg/mL (≈ 0.266 µM)
- Ki [17]: 0.04 nM
- MIC [18]: > 64 µg/mL
- MIC [19]: 8 µg/mL (≈ 17.8 µM)
- Ki [20]: 1900 nM
- MIC [21]: 2 µg/mL (≈ 4.44 µM)
- Ki [22]: 225 nM
- Ki [23]: 350 nM
- MIC [24]: 8 µg/mL (≈ 17.8 µM)
- Ki [25]: 0.01 nM
- Ki [26]: 15 nM
- Ki [27]: 0.11 nM
- Ki [28]: 10 nM
- MIC [29]: 16 µg/mL (≈ 35.5 µM)
- Ki [30]: 23 nM
- MIC [31]: 4 µg/mL (≈ 8.88 µM)
- MIC [32]: 32 µg/mL (≈ 71.1 µM)
- MIC [33]: 32 µg/mL (≈ 71.1 µM)
- MIC [34]: 32 µg/mL (≈ 71.1 µM)
- MIC [35]: 32 µg/mL (≈ 71.1 µM)
- MIC [36]: 16 µg/mL (≈ 35.5 µM)
